# Experimental data published in ChEMBL document CHEMBL1151832, “Structure elucidation at the nanomole scale. 1. Trisoxazole macrolides and thiazole-containing cyclic peptides from the nudibranch Hexabranchus sanguineus” (2009).
# Active and inactive are the calls of the source. No cut-off for these calls is given here.
# How the values were obtained:
# Candida albicans [1] = experiment: Antifungal activity against Candida albicans ATCC 14503 by broth microdilution method; type: functional
# Method in brief: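 C. albicans reference strain grown on Sabouraud dextrose agar at 30 °C for 24 h. NCCLS broth microdilution: 2-fold serial dilutions from DMSO stocks in RPMI-1640 buffered to pH 7.0 with 0.165 M MOPS. Final concentrations 0.062–64 µg/mL; amphotericin B control 0.0078–8 µg/mL. Tested in replicate; growth read as OD 600 nm; MIC = lowest concentration giving ≥90% growth inhibition.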
# Candida albicans [2] = experiment: Antifungal activity against fluconazole-resistant Candida albicans isolate UCDFR1 by broth microdilution method; type: functional, organism-based
# Method in brief: (§1)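 Isolates were maintained on Sabouraud dextrose agar at 30 °C, for 24 h (Candida) or 48 h (C. neoformans). Testing followed the NCCLS broth microdilution method, using 2-fold serial dilutions from DMSO stocks in RPMI-1640 buffered to pH 7.0 with 0.165 M MOPS. Final concentrations were 0.062–64 µg/mL, with amphotericin B as positive control. Replicates were run, and growth was read by OD600. MIC was the lowest concentration giving ≥90% inhibition.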
# Nakaseomyces glabratus = experiment: Antifungal activity against Candida glabrata clinical isolate by broth microdilution method; type: functional; method in brief: as §1
# Pichia kudriavzevii = experiment: Antifungal activity against fluconazole-resistant Candida krusei clinical isolate by broth microdilution method; type: functional, organism-based; method in brief: as §1
# Cryptococcus neoformans = experiment: Antifungal activity against Cryptococcus neoformans var. grubii clinical isolate by broth microdilution method; type: functional
# Method in brief: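 Clinical isolate maintained on Sabouraud dextrose agar, 30 °C, 48 h. Susceptibility by NCCLS broth microdilution in RPMI-1640 with 0.165 M MOPS (pH 7.0), using 2-fold dilutions from DMSO stocks spanning 0.062–64 µg/mL final (amphotericin B control 0.0078–8 µg/mL). Replicate wells per run; OD 600 nm read-out; MIC endpoint is the lowest concentration with complete (≥90%) inhibition.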
# Cryptococcus gattii = experiment: Antifungal activity against Cryptococcus neoformans var. gattii clinical isolate by broth microdilution method; type: functional, organism-based; conditions: Cryptococcus bacillisporus; method in brief: as §1
# Candida albicans [3] = experiment: Antifungal activity against fluconazole-resistant Candida albicans isolate 96-489 by broth microdilution method
Structure (SMILES),MIC (Candida albicans [1]) [µg/mL],MIC (Candida albicans [2]),MIC (Nakaseomyces glabratus) [µg/mL],MIC (Pichia kudriavzevii),MIC (Cryptococcus neoformans) [µg/mL],MIC (Cryptococcus gattii),MIC (Candida albicans [3])
CO[C@H]([C@H](C)/C=C/N(C)C=O)[C@@H](C)C(=O)CC[C@H](C)[C@H](C[C@@H]1OC(=O)C[C@@H](OC(N)=O)C[C@H](C)C[C@H](O)[C@H](C)[C@@H](O)c2coc(n2)-c2coc(n2)-c2coc(n2)/C=C/C[C@H](O)[C@H]1C)OC [9-O-DESMETHYL KABIRAMIDE B],2,inactive,1,inactive,2,inactive,inactive
CO[C@H]([C@H](C)/C=C/N(C)C=O)[C@@H](C)C(=O)CC[C@H](C)[C@H](C[C@@H]1OC(=O)C[C@@H](O)CCC[C@H](O)[C@H](C)[C@H](OC)c2coc(n2)-c2coc(n2)-c2coc(n2)/C=C/CC[C@H]1C)OC,0.25,,0.125,,0.5,,
CO[C@H]([C@H](C)/C=C/N(C)C=O)[C@@H](C)C(=O)CC[C@H](C)[C@H](C[C@@H]1OC(=O)C[C@@H](OC(N)=O)C[C@H](C)C[C@H](O)[C@H](C)[C@@H](OC)c2coc(n2)-c2coc(n2)-c2coc(n2)/C=C/C[C@H](O)[C@H]1C)OC [KABIRAMIDE B],0.5,,0.5,,1,,
CO[C@H]([C@H](C)/C=C/N(C)C=O)[C@@H](C)C(=O)CC[C@H](C)[C@H](C[C@@H]1OC(=O)C[C@@H](OC(N)=O)C[C@H](C)C[C@H](O)[C@H](C)[C@@H](OC)c2coc(n2)-c2coc(n2)-c2coc(n2)/C=C/C[C@H](OC)[C@H]1C)OC [KABIRAMIDE C],0.016,Active,0.25,Active,0.125,Active,Active
C[C@@H]1[C@H](O)[C@@H](C)/C=C/C=C/C=C/C=C/C=C/C=C/C=C/[C@H](O[C@@H]2O[C@H](C)[C@@H](O)[C@H](N)[C@@H]2O)C[C@@H]2O[C@](O)(C[C@@H](O)C[C@@H](O)[C@H](O)CC[C@@H](O)C[C@@H](O)CC(=O)O[C@H]1C)C[C@H](O)[C@H]2C(=O)O [AMPHOTERICIN B],0.016,,0.25,,0.016,,
